# In ChEMBL document CHEMBL3407336, “Discovery of 1H-pyrazol-3(2H)-ones as potent and selective inhibitors of protein kinase R-like endoplasmic reticulum kinase (PERK)” (J Med Chem, 2015):
# Key:
# [1] = Intrinsic clearance in rat microsomes; format: ADME, Microsome
# [2] = AUC in Sprague-Dawley rat at 2 mg/kg, po compound dosed in 1% Tween 80/99% OraPlus; format: ADME, organism-based; design: dose 2 mg/kg, route oral; conditions: plasma
# Method in brief: (§1)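 PK in male Sprague-Dawley rats or male CD-1 mice. For iv, 1 mg/kg was given as a DMSO solution. For po, compound was given as a solution in the vehicle and at the dose named in each line, with MsOH-acidified vehicles at pH 2.0.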
# [3] = Mean residence time in Sprague-Dawley rat at 1 mg/kg, iv; format: ADME, organism-based; design: dose 1 mg/kg, route intravenous; conditions: in vivo; method in brief: as §1
# [4] = Volume of distribution at steady state in Sprague-Dawley rat at 1 mg/kg, iv; format: ADME, organism-based; design: dose 1 mg/kg, route intravenous; conditions: in vivo, read-out: Vdss; method in brief: as §1
# [5] = Oral bioavailability in Sprague-Dawley rat at 2 mg/kg compound dosed in 1% Tween 80/99% OraPlus; format: ADME, organism-based; conditions: in vivo; method in brief: as §1
# [6] = Clearance in Sprague-Dawley rat at 1 mg/kg, iv; format: ADME, organism-based; design: dose 1 mg/kg, route intravenous; conditions: in vivo; method in brief: as §1
# [7] = Oral bioavailability in Sprague-Dawley rat at 2.5 mg/kg compound dosed in 1% Pluronic F68/1% HPMC/15% Captisol/83% H2O with MsOH at pH 2; format: ADME, organism-based; conditions: in vivo; method in brief: as §1
# [8] = AUC in Sprague-Dawley rat at 2.5 mg/kg, po compound dosed in 1% Pluronic F68/1% HPMC/15% Captisol/83% H2O with MsOH at pH 2; format: ADME, organism-based; design: dose 2.5 mg/kg, route oral; conditions: plasma; method in brief: as §1
# [9] = tested on: Mus musculus; assay: Mean residence time in CD1 mouse at 1 mg/kg, iv; format: ADME, organism-based; design: dose 1 mg/kg, route intravenous; conditions: in vivo; method in brief: as §1
# [10] = AUC in CD1 mouse at 2.5 mg/kg, po compound dosed in 1% Pluronic F68/1% HPMC/15% Captisol/83% H2O with MsOH at pH 2; format: ADME, organism-based; design: dose 2.5 mg/kg, route oral; conditions: plasma; method in brief: as §1
# [11] = tested on: Mus musculus; assay: Volume of distribution at steady state in CD1 mouse at 1 mg/kg, iv; format: ADME, organism-based; design: dose 1 mg/kg, route intravenous; conditions: in vivo; method in brief: as §1
# [12] = Oral bioavailability in CD1 mouse at 2.5 mg/kg compound dosed in 1% Pluronic F68/1% HPMC/15% Captisol/83% H2O with MsOH at pH 2; format: ADME, organism-based; conditions: in vivo; method in brief: as §1
# [13] = Oral bioavailability in Sprague-Dawley rat at 2.5 mg/kg compound dosed in 1% Tween 80/2% HPMC/97% H2O with MsOH at pH 2; format: ADME, organism-based; conditions: in vivo; method in brief: as §1
# [14] = AUC in Sprague-Dawley rat at 2.5 mg/kg, po compound dosed in 1% Tween 80/2% HPMC/97% H2O with MsOH at pH 2; format: ADME, organism-based; design: dose 2.5 mg/kg, route oral; conditions: plasma; method in brief: as §1
Compound,MRT [3],Vd [4],clearance [6],bioavailability [7],AUC [8],other results
CNc1ncc2cc(-c3cc(C(=O)c4c(-c5ccccc5)n(C)n(-c5ccccc5)c4=O)ccc3C)ccc2n1,,,,,,microsomal CLint [1]: 497 µL/min/mg
COc1cc2nccc(Oc3ccc(NC(=O)c4c(-c5ccccc5)n(C)n(-c5ccccc5)c4=O)nc3)c2cc1OC,10.4 h,0.73 L/kg,1.17 mL/min/kg,,,AUC [2]: 20.2 µM·h; bioavailability [5]: 50%
CNc1ncc2cc(-c3c(C)ccc(C(=O)c4c(-c5ccccc5)n(C)n(-c5ccccc5)c4=O)c3N)ccc2n1,,,,,,microsomal CLint [1]: 29 µL/min/mg
Cc1ncc2cc(-c3c(C)ccc(C(=O)c4c(-c5ccccc5)n(C)n(-c5ccccc5)c4=O)c3N)ccc2n1,1.4 h,2.6 L/kg,36.7 mL/min/kg,69%,1.2 µM·h,
Cc1ccc(C(=O)c2c(-c3ccccc3)n(C)n(-c3ccccc3)c2=O)c(N)c1-c1ccc2nc(C(F)F)sc2c1,5.3 h,5 L/kg,15.7 mL/min/kg,76%,3.4 µM·h,
Cc1ccc2cc(-c3c(C)ccc(C(=O)c4c(-c5ccccc5)n(C)n(-c5ccccc5)c4=O)c3N)ccc2n1,2.3 h,3.6 L/kg,26.7 mL/min/kg,55%,1.4 µM·h,MRT [9]: 5 h; AUC [10]: 8.8 µM·h; Vdss [11]: 1.2 L/kg; bioavailability [12]: 46%
Cc1ccc(C(=O)c2c(-c3ccccc3)n(C)n(-c3ccccc3)c2=O)c(N)c1-c1ccc2nc(C(F)(F)F)sc2c1,10.8 h,8.1 L/kg,12.5 mL/min/kg,83%,3.2 µM·h,
CNc1ncc2cc(-c3cc(C(=O)c4c(-c5ccccc5)n(C)n(-c5ccccc5)c4=O)ccc3N)ccc2n1,0.5 h,0.56 L/kg,16.7 mL/min/kg,,,bioavailability [13]: 18%; AUC [14]: 0.8 µM·h
CNc1ncc2c(F)c(-c3c(C)ccc(C(=O)c4c(-c5ccccc5)n(C)n(-c5ccccc5)c4=O)c3N)ccc2n1,3.9 h,2.2 L/kg,9.5 mL/min/kg,48%,3.8 µM·h,
CNc1ncc2c(Cl)c(-c3c(C)ccc(C(=O)c4c(-c5ccccc5)n(C)n(-c5ccccc5)c4=O)c3N)ccc2n1,5.5 h,2.7 L/kg,8.33 mL/min/kg,49%,3.7 µM·h,
Cc1ccc(C(=O)c2c(-c3ccccc3)n(C)n(-c3ccccc3)c2=O)c(N)c1-c1ccc2nc(N)sc2c1,2.2 h,6.5 L/kg,50 mL/min/kg,67%,1 µM·h,
CNc1ncc2cc(-c3cc(C(=O)c4c(-c5ccccc5)n(C)n(-c5ccccc5)c4=O)ccc3Cl)ccc2n1,,,,,,microsomal CLint [1]: 167 µL/min/mg
CNc1nc2ccc(-c3c(C)ccc(C(=O)c4c(-c5ccccc5)n(C)n(-c5ccccc5)c4=O)c3N)cc2s1,3.1 h,2 L/kg,10.7 mL/min/kg,35%,2.5 µM·h,
Cc1nc2ccc(-c3c(C)ccc(C(=O)c4c(-c5ccccc5)n(C)n(-c5ccccc5)c4=O)c3N)cc2s1,2.2 h,3.1 L/kg,23.3 mL/min/kg,3%,0.1 µM·h,
Cc1nc(N)c2c(-c3ccc4c(c3)CCN4C(=O)Cc3cc(F)cc(C(F)(F)F)c3)cn(C)c2n1,11.9 h,1.2 L/kg,1.67 mL/min/kg,98%,23.6 µM·h,
